Compound activity: PubChem BioAssay, several laboratories
HUVEC inhibit = blocks proliferation of human endothelial cells; AID 648; HUVEC proliferation, CellTiter-Glo luminescence, 72 h; active compounds read low; actives 1.1% (n = 86,000); viability, % at 10 µM (by protocol);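 active means viability at or below 30%; inactive means viability above 30%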
Jurkat tox 60K = reduces viability or proliferation of Jurkat cells | Jurkat E6.1 viability, ATP luminescence, 48 h | inhibition, % at 4 µM | actives 1.2% (n = 56,000);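 active means inhibition above the mean inhibition of all tested compounds plus 3 SD, cut at about 28% in these data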
Fibroblast inh = blocks proliferation of human lung fibroblasts. viability, % at 10 µM. LL 47 human lung fibroblast viability, ATP luminescence; active compounds read low. actives 1.1% (n = 85,000);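 active means viability at or below 50% in the single dose screen; inactive means viability above 50%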;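 further: compound exposure lasted 72 h before the ATP readout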
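material = human LL 47 lung fibroblast cells | dosing = compounds added from tenfold dosing solution, 0.1% DMSO final | timing = overnight cell rest, 72 h compound treatment at 37 °C | measured by = CellTiter-Glo luminescence measuring cellular ATP | evaluation = % viability versus median cells-only luminescence | control set = cell-only wells, no compound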
H69AR inhibit = blocks growth of human H69AR lung tumor cells. H69AR lung tumor viability, ATP luminescence, 72 h; active compounds read low. viability, % at 10 µM. actives 6% (n = 85,000). AID 598;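 active means viability at or below 40%; inactive means viability above 40%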;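 further: multidrug resistant small cell line overexpressing MRP-1 efflux transporter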
Large screens that a line does not name were inactive. In the library only some 6.6% were active in any assay of this set; here they are far more common.

CCC(CC)COC(=O)C(C#N)c1nc2ccccc2nc1N1CCN(CC)CC1 (centres undefined)	HUVEC inhibit 3.2
COc1ccc(Cl)cc1NC(=O)COC(=O)CCNC(C)=O	none
COc1ccc(C(O)CNc2ccc(C)cc2)cc1 (centres undefined)	none
O=S(=O)(c1ccc2c(c1)OCCO2)N1CCC(c2nc3ccccc3[nH]2)CC1	none (no result: H69AR inhibit)
O=C(CN1CCOCC1)N1CCN(S(=O)(=O)c2ccccc2)C1c1ccccc1 (centres undefined)	none
CCCC(CCC)C(=O)Nc1cccc(C(=O)O)c1	none (no result: Jurkat tox 60K)
O=C1CCC(c2ccccc2)N1C(=O)c1cccnc1 (centres undefined)	none
O=C(c1ccco1)N1CCN(c2ncnc3c2[nH]c2ccc(Br)cc23)CC1	H69AR inhibit 38
O=C(Oc1cccc(NC(=O)c2ccco2)c1)c1cccc(S(=O)(=O)N2CCCCC2)c1	none (no result: Jurkat tox 60K)
Cc1ccc(C(=O)Nc2cccc(C(=O)O)c2)cc1S(=O)(=O)N1CCCCC1	none (no result: HUVEC inhibit, Fibroblast inh, H69AR inhibit)
CCOC(=O)C(C)Sc1nc(-c2cccs2)ccc1C#N (centres undefined)	H69AR inhibit 4.0 (no result: Jurkat tox 60K)
CCCCOc1ncnc2c1[nH]c1ccc(F)cc12	Jurkat tox 60K 61.1
COc1cc(CN2CCN(c3cccc(Cl)c3)CC2)cc(OC)c1OC	Jurkat tox 60K 81, H69AR inhibit 26
CCOC(=O)C1CCN(c2ncnc3c2[nH]c2cccc(OC)c23)CC1	H69AR inhibit 23
COc1cc2cc(/C=C/C(=O)c3ccco3)c(Cl)nc2cc1OC	H69AR inhibit 7.9 (no result: Jurkat tox 60K)
CC(=O)C1=C(C)NC(SCC(=O)c2ccc(-c3ccccc3)cc2)=C(C#N)C1c1cccnc1 (centres undefined)	H69AR inhibit 6.2 (no result: Jurkat tox 60K)
O=c1[nH]c(CN2CCCCC2)nc2c1C1(CCCC1)Cc1ccccc1-2	none (no result: Jurkat tox 60K)
CCOC(=O)c1c(C)[nH]c(C(=O)OCC(=O)Nc2cc(C)ccc2OC)c1C	Fibroblast inh 23, H69AR inhibit 16
CCOc1ccc(NC(=O)Nc2cccs2)cc1	none (no result: Jurkat tox 60K)
O=S1(=O)C=CC(Nc2ccccc2)C1 (centres undefined)	none (no result: Jurkat tox 60K)
CCOc1cccc(-c2nn3c(-c4ccco4)nnc3s2)c1	none (no result: Jurkat tox 60K)
COCCOC(=O)c1[nH]c2c(c1C)C(=O)CC(c1ccccc1)C2 (centres undefined)	H69AR inhibit 39 (no result: Jurkat tox 60K)
Cc1ccc(NC(=O)CSc2nnc(-c3ccco3)c(-c3ccco3)n2)cc1	H69AR inhibit 26 (no result: Jurkat tox 60K)
CC(O)C(=O)NCCOCCOCCNC(=O)C(C)O (centres undefined)	none
CC1=C(C(=O)Nc2ccccc2)C(c2ccncc2)C(C#N)=C(SCC(=O)Nc2ccccc2)N1 (centres undefined)	H69AR inhibit 11 (no result: Jurkat tox 60K)
Oc1ccccc1-c1nc(N2CCN(Cc3ccccc3)CC2)c2ccccc2n1	none
CC1CN(C(=O)Nc2ccc3c(c2)OCO3)CC(C)O1 (centres undefined)	none (no result: Jurkat tox 60K)
Cc1ccc2c(c1)c1c3n2CCCN(Cc2ccccc2)C3CCC1 (centres undefined)	H69AR inhibit 36 (no result: Jurkat tox 60K)
C#CCn1c(=NC(=O)c2ccc(Cl)s2)sc2cccc(OC)c21	H69AR inhibit 1.5 (no result: Jurkat tox 60K)
O=C(c1ccco1)N1CCN(c2ncnc3c2[nH]c2ccccc23)CC1	none (no result: Jurkat tox 60K)
CCn1c(=O)c(C(=O)Nc2nc3ccccc3[nH]2)c(O)c2ccccc21	Jurkat tox 60K 29.4 (no result: HUVEC inhibit, Fibroblast inh, H69AR inhibit)
COc1cccc(-c2nc(CS(=O)(=O)CC(=O)Nc3cccc(C)c3C)c(C)o2)c1	H69AR inhibit 1.5
CCCCOc1ncnc2c1[nH]c1ccc(OCC)cc12	none (no result: Jurkat tox 60K)
Cc1cnc(C(=O)Nc2cccc3cccnc23)cn1	HUVEC inhibit 5.1, Jurkat tox 60K 84.5, Fibroblast inh 43.2, H69AR inhibit 3.6
Cc1cc(NC(=O)CSc2nc(-c3ccco3)cc(C(F)(F)F)n2)n(-c2ccccc2)n1	Jurkat tox 60K 33 (no result: HUVEC inhibit, Fibroblast inh, H69AR inhibit)
CCC(CC)NC(=O)Cc1ccccc1OC	none (no result: Jurkat tox 60K)
Cc1ccc(-c2nn(C)c(=O)c3ccccc23)cc1CNC(=O)Cn1nc(-c2ccccc2)c2ccccc2c1=O	H69AR inhibit 1.6 (no result: Jurkat tox 60K)
CC1=CC(C)(C)N2C(=O)C3(C(C#N)=C(N)OC4=C3C(=O)CCC4)c3c(C)c(C)cc1c32 (centres undefined)	none (no result: HUVEC inhibit, Fibroblast inh, H69AR inhibit)
CCOC(=O)N1CCC(Nc2ncnc3c2cnn3-c2ccc(Cl)cc2)CC1	none
CCC(C)COC(=O)C(C#N)c1nc2ccccc2nc1N1CCCCC1 (centres undefined)	none
COc1cc(C(=O)OCC(=O)NCc2ccccc2)cc(NC(=O)c2ccco2)c1OC	none (no result: Jurkat tox 60K)
O=S(=O)(c1ccc(Cl)c(C(F)(F)F)c1)N1CCN(CC(O)COCC2CCCO2)CC1 (centres undefined)	none
CC(C)(C)c1ccc(C(=O)CC(=O)c2cc(Cl)ccc2O)cc1	HUVEC inhibit 7.6, Fibroblast inh 46, H69AR inhibit 25 (no result: Jurkat tox 60K)
O=C(CCSc1nc(-c2ccc3c(c2)OCO3)cc(C(F)(F)F)n1)NCc1ccco1	H69AR inhibit 33
Oc1cccc2ccc(Nc3ccccn3)nc12	HUVEC inhibit 2.6, Jurkat tox 60K 72, H69AR inhibit 0.6
CS(=O)(=O)N1N=C(c2ccc(Cl)cc2)CC1c1cccs1 (centres undefined)	none (no result: Jurkat tox 60K)
O=C1c2ccccc2C(=O)C1c1ccc2ccccc2n1	H69AR inhibit 28 (no result: Jurkat tox 60K)
